ChEMBL document CHEMBL1132389, “Novel farnesol and geranylgeraniol analogues: A potential new class of anticancer agents directed against protein prenylation” (J Med Chem, 1999)

Experiments:
[1] = molecular target: Protein farnesyl/geranylgeranyl transferase (Homo sapiens) (UniProt P49354+P49356+P53609); experiment: Relative IC50 for farnesyl and geranylgeranyl transferase; assay type: protein-complex assay
[2] = molecular target: Geranylgeranyl transferase type I (Homo sapiens, UniProt P49354+P53609); experiment: Inhibition of recombinant Geranylgeranyl transferase type I in scintillation proximity assay; assay type: protein-complex assay
Summary of the method: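 Recombinant mammalian GGTase I in scintillation proximity assay with streptavidin beads, using tritiated GGPP and biotin-Aha-TKCVIL peptide as substrates. Run in the same manner as the FTase assay. IC50 and Ki values determined.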

[3] = molecular target: T1, Protein farnesyltransferase (Homo sapiens, UniProt P49354+P49356); experiment: Inhibition of recombinant farnesyltransferase (mFTase) in scintillation proximity assay; assay type: protein-complex assay
Summary of the method: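 Recombinant mammalian FTase in scintillation proximity assay with streptavidin beads. Substrates: tritiated FPP (15–30 Ci/mmol, final 0.12 μM) and biotin-Aha-TKCVIM peptide (final 0.1 μM). IC50 determined. Ki from the same system with varied tritiated FPP concentrations.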

NIH3T3 [4] = experiment: Inhibition of anchorage independent growth of H-Ras(61L)-transformed NIH3T3 fibroblasts in soft agar; assay type: functional, cell-based; conditions: Mus musculus
Summary of the method: (§1)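 NIH3T3 fibroblasts transfected with H-Ras(61L) (H-Ras-F) or H-Ras(61L)CVLL (H-Ras-GG), kept in DMEM with 10% calf serum and 1% antibiotic/antimycotic at 37 °C, 10% CO2. Two-layer soft agar (0.6% bottom, 0.3% top). Cells seeded in the top layer with compound in ethanol over a concentration range, added only at seeding. Grown 2 weeks at 37 °C. Colonies stained with p-iodonitrotetrazolium violet 24 h before image-analysis count. IC50 reported.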

NIH3T3 [5] = experiment: Inhibition of anchorage independent growth of H-Ras(61L)CVLL-transformed NIH3T3 fibroblasts in soft agar; assay type: functional, cell-based; conditions: Mus musculus; summary of the method: as §1
[6] = molecular target: T1, Protein farnesyltransferase; experiment: Relative Vmax compared to FPP in continuous spectrofluorimetric assay
[7] = system: C=C/C(=C\COP(=O)(O)OP(=O)(O)O)CC/C=C(\C)CCC=C(C)C; experiment: (§2) Km determined in continuous spectrofluorimetric assay; assay type: protein-complex assay; conditions: Homo sapiens
Summary of the method: (§3)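 Continuous fluorimetric assay with recombinant mammalian FTase and dansyl-GCVLS peptide. Buffer: Tris-HCl pH 7.0, DTT, MgCl2, ZnCl2, with 0.4% n-dodecyl-β-D-maltoside solution. Premixed 5 min at 30 °C. Isoprenoid diphosphate at final 0.10 to 5 μM. Reaction started with enzyme. Fluorescence (ex 350, em 486 nm) read for 300 s at 30 °C. Linear rate converted to μM/s using a separately measured enhancement factor for each substrate. Km derived from the rates.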

[8] = system: C=CC/C(=C\COP(=O)(O)OP(=O)(O)O)CC/C=C(\C)CCC=C(C)C; experiment: as §2; assay type: protein-complex assay; conditions: Homo sapiens; summary of the method: as §3

Molecule | Ratio [1] | IC50 [2] | IC50 [3] | IC50 (NIH3T3 [4]) | IC50 (NIH3T3 [5]) | other results
C=CC/C(=C\CO)CC/C=C(\C)CC/C=C(\C)CCC=C(C)C |  |  |  | > 25 µM | 4.6 µM | 
C=CC/C(=C\CO)CC/C=C(\C)CCC=C(C)C |  |  |  | 10.2 µM | > 25 µM | 
CC/C(=C\CO)CC/C=C(\C)CCC=C(C)C |  |  |  | > 25 µM | > 25 µM | 
CC(C)=CCC/C(C)=C/CC/C(=C/CO)c1ccccc1 |  |  |  | > 25 µM | > 25 µM | 
C=C/C(=C\CO)CC/C=C(\C)CC/C=C(\C)CCC=C(C)C |  |  |  | 18 µM | 13.9 µM | 
Protein farnesyltransferase (Homo sapiens) (from UniProt P49354+P49356) |  |  |  |  |  | Km [7]: 0.156 µM; Km [8]: 0.703 µM
C=C/C(=C\CO)CC/C=C(\C)CCC=C(C)C |  |  |  | 10.9 µM | 14.1 µM | 

Further lines, with some results ahead:

Ratio [1] | IC50 [2] | IC50 [3] | Molecule | IC50 (NIH3T3 [4]) | IC50 (NIH3T3 [5]) | other results
1600 | 50 µM | 31 nM | CC(C)=CCC/C(C)=C/CC/C(=C/COP(=O)(O)OP(=O)(O)O)C(C)(C)C |  |  | 
7.5 |  | 453 nM | C=CC/C(=C\COP(=O)(O)OP(=O)(O)O)CC/C=C(\C)CC/C=C(\C)CCC=C(C)C |  |  | 
600 | 100 µM | 173 nM | C=C/C(=C\COP(=O)(O)OP(=O)(O)O)CC/C=C(\C)CCC=C(C)C |  |  | Krel [6]: 0.524
> 340 | > 100 µM | 299 nM | CC(C)=CCC/C(C)=C/CC/C(=C/COP(=O)(O)OP(=O)(O)O)c1ccccc1 |  |  | 
> 530 | > 100 µM | 189 nM | C=CC/C(=C\COP(=O)(O)OP(=O)(O)O)CC/C=C(\C)CCC=C(C)C |  |  | Krel [6]: 0.0711
4.3 | 3.05 µM | 715 nM | C=C/C(=C\COP(=O)(O)OP(=O)(O)O)CC/C=C(\C)CC/C=C(\C)CCC=C(C)C |  |  | 
> 460 | > 100 µM | 215 nM | CC/C(=C\COP(=O)(O)OP(=O)(O)O)CC/C=C(\C)CCC=C(C)C |  |  | 
